Results taken from PMC8276234 (Journal of medicinal chemistry, 2019).
“Also recorded” adds a separate entry of the source.

Key:
[1] = biological target: b’ domain of PDI (Homo sapiens, UniProt P07237); test: ANS spectral scan; assay type: binding; settings: 5 μM PDI, 100 μM compound
Method in brief: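 Human PDI was preincubated with 100 μM compound or matching DMSO in TBS at 37 °C for 1 h. ANS was then added, followed by 20 min in the dark at 25 °C. Fluorescence spectrum: Ex 370 nm, Em 400–700 nm.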

[2] = biological target: T1, PDI (Homo sapiens, UniProt P07237); test: PDI reductase assay; assay type: biochemical; settings: for PDI inhibitory activity (in words): PDI reductase assay; for fold reduction of potency: replacing the nitrile in BAP2 (6) and 32 with a trifluoromethyl group
Method in brief: (§1)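 N-terminal His-tagged human PDI was expressed in E. coli BL21(DE3) pLysS with 1 mM IPTG for 4 h at 37 °C. It was purified on Ni-NTA and dialyzed into 100 mM sodium phosphate, 2 mM EDTA, pH 7.0. PDI (0.4 μM) was preincubated 1 h with compound in phosphate/EDTA buffer with 8 μM DTT. DTT (500 μM) and bovine insulin (130 μM) were then added at room temperature. Aggregation was read at 620 nm. Percent activity came from the 0–80 min change, corrected for DTT alone.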

[3] = test system: GBM cell; test: Combination with As2O3, GBM cell proliferation; assay type: cell-based
[4] = biological target: wild-type PDI (Homo sapiens, UniProt P07237); test: Thermal shift assay, wild-type PDI; assay type: binding; settings: for increase of melting temperature: recombinant PDI, dose-dependent, up to 100 μM; for stabilization of PDI to thermal denaturation: 100 μM
Method in brief: (§2)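 Purified PDI (wild-type, C53S/C397S or H256A; 0.5 mg/mL in 50 mM Tris, pH 7.0) was mixed with compound in DMSO and ROX dye. Samples were heated from 25 to 99 °C at 1 °C/min. Boltzmann melting temperature was compared with the 5% DMSO control.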

[5] = biological target: T2, H256A PDI (Homo sapiens, UniProt P07237, H256A); test: Thermal shift assay, H256A PDI; assay type: binding; settings: 100 μM
Method in brief: as §2

[6] = biological target: C53S/C397S PDI (Homo sapiens, UniProt P07237, C397S/C53S); test: Thermal shift assay, C53S/C397S PDI; assay type: binding; settings: 100 μM
Method in brief: as §2

[7] = biological target: T2, H256A PDI; test: PDI reductase assay, H256A mutant PDI; assay type: biochemical; settings: 10 μM
Method in brief: as §1

[8] = biological target: T1, PDI; test: PDI reductase assay after competition with N-acetyl cysteine; assay type: biochemical; settings: compound 40 μM; 0, 1, 2 or 5 mM NAC
Method in brief: as §1

[9] = test system: MMP2; test: Gelatin zymography and Western blot of conditioned media; assay type: cell-based, human; settings: U87MG cells, 10 μM (PACMA31 0.25 μM), 48 hours
Method in brief: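 U87MG cells (0.5 x 10^6/well) attached overnight and were serum-starved 12 h before treatment. Cleared conditioned media (5 µg protein) ran on 10% SDS-PAGE with 0.1% gelatin. Gels were washed in 2.5% Triton X-100 Tris/CaCl2/ZnCl2 buffer, incubated overnight at 37 °C, then Coomassie R-250 stained and destained. Cleaved MMP2 in media was also assessed by Western blot.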

[10] = test system: MMP9; test: Western blot of cell lysates, MMP9; assay type: cell-based, human; settings: U87MG cells, 10 μM (PACMA31 0.25 μM), 48 hours
Method in brief: (§3)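 Treated U87MG cells were lysed by sonication in Tris/NaCl/Triton X-100/SDS buffer (pH 7.4) and spun at 13,500×g, 4 °C, 10 min. Protein was quantified by BCA. 30 μg per lane ran on 10% gels and transferred to PVDF. Primary antibodies were applied overnight at 4 °C. Fluorescent secondaries were imaged.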

[11] = test system: D54 cells; test: Clonogenic survival assay with ionizing radiation; assay type: cell-based; settings: 1 μM, 0-6 Gy
Method in brief: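 D54 monolayer cells (37 °C, 5% CO2, mycoplasma-tested, STR-authenticated) were irradiated at 0, 1, 2, 4 or 6 Gy and plated immediately at 200, 200, 400, 600 and 1000 cells/well. Test compounds (1 μM), reference inhibitor (0.05 μM) or DMSO were added. After 10–12 days, colonies were stained with 0.1% crystal violet.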

[12] = test system: A172 cells; test: Transwell migration assay; assay type: cell-based, human; settings: 4 hours
Method in brief: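 Treated A172 cells (1 x 10^5) were seeded into inserts with 8.0 µm PET membranes in serum-free medium. The lower well held DMEM with 10% FBS, and FBS-free wells served as control. After 4 h, cells were Giemsa-stained and 5 fields per well were imaged at 10X.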

[13] = test system: U87MG cells; test: Bromouridine RNA sequencing; assay type: cell-based, human; settings: 10 μM compound 18, U87MG cells, 4 hours
Method in brief: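 U87MG cells exposed to test compound or DMSO for 4 h, with 2 mM bromouridine added for the last 30 min. Total RNA was TRIzol-extracted, and Bru-labelled RNA was captured on anti-BrdU antibody magnetic beads, then sequenced. Reads were mapped to hg19. Genes were filtered to size >300 bp and mean RPKM >0.5, and ranked by transcription fold change versus control for pre-ranked GSEA.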

[14] = test system: EIF2α; test: Western blot, phosphorylation of EIF2α; assay type: cell-based, human; settings: U87MG and A172 cells; 20 μM (PACMA31 1.0 μM), 2 hours
Method in brief: as §3

[15] = test system: GRP78; test: Western blot, GRP78 expression; assay type: cell-based, human; settings: U87MG cells; 20 μM (PACMA31 1.0 μM), 24 hours
Method in brief: as §3

[16] = test system: HFF-1 normal human fibroblast cells; test: MTT assay in normal fibroblasts; assay type: cell-based; settings: potency in NU04 versus HFF-1 cells

Chain of C53S/C397S PDI (P07237 18-508 C53S/C397S): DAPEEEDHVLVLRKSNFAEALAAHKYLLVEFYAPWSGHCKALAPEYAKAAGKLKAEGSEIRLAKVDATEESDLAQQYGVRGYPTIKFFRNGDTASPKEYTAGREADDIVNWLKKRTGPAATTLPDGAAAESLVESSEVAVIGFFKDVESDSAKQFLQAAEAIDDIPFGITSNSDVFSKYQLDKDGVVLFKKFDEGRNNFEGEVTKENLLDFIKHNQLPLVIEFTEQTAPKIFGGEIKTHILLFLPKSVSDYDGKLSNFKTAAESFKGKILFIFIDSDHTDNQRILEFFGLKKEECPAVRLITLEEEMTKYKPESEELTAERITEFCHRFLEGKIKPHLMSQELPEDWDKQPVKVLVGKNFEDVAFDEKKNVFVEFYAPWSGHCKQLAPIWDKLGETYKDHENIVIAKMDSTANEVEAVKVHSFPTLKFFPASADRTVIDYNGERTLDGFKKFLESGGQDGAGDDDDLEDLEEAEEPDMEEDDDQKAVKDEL
Chain of wild-type PDI (P07237 18-508): as the sequence (P07237 18-508 C53S/C397S) above, with S36C, S380C counted along it
T1 sequence (P07237 18-508): as the sequence (P07237 18-508 C53S/C397S) above, with S36C, S380C counted along it
Chain of b’ domain of PDI (P07237 18-508): as the sequence (P07237 18-508 C53S/C397S) above, with S36C, S380C counted along it
T2 sequence (P07237 18-508 H256A): as the sequence (P07237 18-508 C53S/C397S) above, with S36C, H239A, S380C counted along it

## COc1ccc(C(=O)/C=C/c2cccc(C#N)c2)cc1 [Compound 8, (E)-3-(3-(4-Methoxyphenyl)-3-oxoprop-1-en-1-yl)benzonitrile]
[1]
  effect on ANS fluorescence: did not hinder dye fluorescence

## O=C(/C=C/c1cccc(O)c1)c1ccccc1O [NC589]
[2]
  PDI inhibitory activity (in words): inactive

## N#Cc1cccc(/C=C/C(=O)c2ccc(S(N)(=O)=O)cc2)c1 [Compound 13, (E)-4-(3-(3-Cyanophenyl)acryloyl)benzenesulfonamide]
[3]
  inhibition of GBM cell proliferation in combination with As2O3: synergistically

## O=C(/C=C/c1cccc(C(F)(F)F)c1)c1ccc(O)cc1 [Compound 55, (E)-1-(4-Hydroxyphenyl)-3-(3-(trifluoromethyl)phenyl)prop-2-en-1-one]
[2]
  fold reduction of potency: 2 to 4 fold

## N#Cc1cccc(/C=C/C(=O)c2cnccn2)c1 [Compound 29, (E)-3-(3-Oxo-3-(pyrazin-2-yl)prop-1-en-1-yl)benzonitrile]
[1]
  effect on ANS fluorescence: did not hinder dye fluorescence

## CN(C)S(=O)(=O)c1ccc(C(=O)/C=C/c2cccc(C#N)c2)cc1 [Compound 14, (E)-4-(3-(3-Cyanophenyl)acryloyl)-N,N-dimethylbenzenesulfonamide]
[3]
  inhibition of GBM cell proliferation in combination with As2O3: synergistically

## O=C(/C=C/c1ccc(O)cc1)c1ccccc1O [NC587]
[2]
  PDI inhibitory activity (in words): inactive

## O=C(/C=C/c1ccccc1O)c1ccccc1O [NC588]
[2]
  PDI inhibitory activity (in words): inactive

## COC(=O)c1cccc(/C=C/C(=O)c2cccc(O)c2)c1 [Compound 46, Methyl-(E)-3-(3-(3-hydroxyphenyl)-3-oxoprop-1-en-1-yl)benzoate]
[4]
  increase of melting temperature: more than 1 °C
[5]
  stabilization (thermal shift) in the H256A mutant: not abolished
[6]
  stabilization (thermal shift) in the C53S/C397S mutant: not abolished
[7]
  activity against H256A mutant PDI: abolished upon mutation
[8]
  activity after competition with N-acetyl cysteine (NAC): abolished by 5 mM NAC, but not by lower concentrations

## N#Cc1cccc(/C=C/C(=O)c2ccc(Br)cc2)c1 [Compound 10, (E)-3-(3-(4-Bromophenyl)-3-oxoprop-1-en-1-yl)benzonitrile]
[2]; replacement of the hydroxyl group (6) with bromine
  fold decrease in the inhibition of PDI activity: 2 fold

## O=C(/C=C/c1ccc(-c2ccncc2)cc1)c1cccc(O)c1 [Compound 69, (E)-1-(3-Hydroxyphenyl)-3-(4-(pyridin-4-yl)phenyl)prop-2-en-1-one]
[4]
  stabilization of PDI to thermal denaturation: did not stabilize PDI

## O=C(/C=C/c1ccc(-c2cccnc2)cc1)c1cccc(O)c1 [Compound 68, (E)-1-(3-Hydroxyphenyl)-3-(4-(pyridin-3-yl)phenyl)prop-2-en-1-one]
[4]
  increase of melting temperature: more than 1 °C
[5]
  stabilization (thermal shift) in the H256A mutant: not abolished
[6]
  stabilization (thermal shift) in the C53S/C397S mutant: not abolished
[9]
  MMP2 activity and secretion: inhibit MMP2 activity and secretion
[10]
  MMP9 expression: decreased
[11]
  synergy with ionizing radiation (IR): synergized with IR
[7]
  activity against H256A mutant PDI: abolished upon mutation
[8]
  activity after competition with N-acetyl cysteine (NAC): unaffected by up to 5 mM NAC

## CCCCCN(CCCCC)S(=O)(=O)c1ccc(C(=O)/C=C/c2cccc(C#N)c2)cc1 [Compound 18, (E)-4-(3-(3-Cyanophenyl)acryloyl)-N,N-dipentylbenzenesulfonamide]
[4]
  stabilization of PDI to thermal denaturation: did not stabilize PDI
[12]; 10 μM
  transwell migration: inhibited migration
[12]; 30 μM
  transwell migration: inhibited migration
[10]
  MMP9 expression: decreased
[13]
  Fold Change in transcription, AKAP5: −3.4
  Fold Change in transcription, ANKRD36B: −2.8
  Fold Change in transcription, BARD1: −2.3
  Fold Change in transcription, BBS10: −2.3
  Fold Change in transcription, CCNA2: −2.3
  Fold Change in transcription, CHSY3: −2.6
  Fold Change in transcription, DUT: −2.3
  Fold Change in transcription, FBXO43: −2.7
  Fold Change in transcription, FPGT: −2.3
  Fold Change in transcription, HIST1H2BC: −2.3
  Fold Change in transcription, KCTD4: −2.8
  Fold Change in transcription, LYPD6: −3.1
  Fold Change in transcription, MYBL1: −2.6
  Fold Change in transcription, SLITRK5: −3.6
  Fold Change in transcription, ST8SIA4: −3.1
  Fold Change in transcription, ZNF404: −2.7

## CCN(CC)S(=O)(=O)c1ccc(C(=O)/C=C/c2cccc(C#N)c2)cc1 [Compound 15, (E)-4-(3-(3-Cyanophenyl)acryloyl)-N,N-diethylbenzenesulfonamide]
[3]
  inhibition of GBM cell proliferation in combination with As2O3: synergistically

## C#CC(=O)N(c1ccc(OC)cc1OC)C(C(=O)NCC(=O)OCC)c1cccs1 (stereo not drawn) [PACMA31, reference compound]
[4]
  stabilization of PDI to thermal denaturation: does not stabilize PDI
[14]
  phosphorylation of EIF2α: did not induce phosphorylation of EIF2α
[15]
  expression of GRP78: increase in expression of GRP78
[12]; 30 μM
  transwell migration: inhibited migration
[9]
  MMP2 activity and secretion: inhibit MMP2 activity and secretion
[10]
  MMP9 expression: decreased
[1]
  effect on ANS fluorescence: did not hinder dye fluorescence
[8]
  activity after competition with N-acetyl cysteine (NAC): significantly abolished

## C[C@]12CC[C@@H]3c4ccc(O)cc4CC[C@H]3[C@@H]1CC[C@@H]2O [estradiol, reference compound]
[4]
  stabilization of PDI to thermal denaturation: stabilizes PDI to thermal denaturation
  increase of melting temperature: more than 1 °C
[5]
  stabilization (thermal shift) in the H256A mutant: abolished
[6]
  stabilization (thermal shift) in the C53S/C397S mutant: but not the C53S/C397S mutant

## CCCCCN(CCCCC)S(=O)(=O)c1ccc(C(=O)/C=C/c2cccc(O)c2)cc1 [Compound 59, (E)-4-(3-(3-Hydroxyphenyl)acryloyl)-N,N-dipentylbenzenesulfonamide]
[16]
  Fold Difference: 3.8
[4]
  increase of melting temperature: more than 1 °C
[5]
  stabilization (thermal shift) in the H256A mutant: not abolished
[6]
  stabilization (thermal shift) in the C53S/C397S mutant: not abolished
[12]; 30 μM
  transwell migration: inhibited migration
[10]
  MMP9 expression: decreased
[7]
  activity against H256A mutant PDI: active against the H256A mutant; also recorded: not His256-dependent
[1]
  effect on ANS fluorescence: competes with ANS
[8]
  activity after competition with N-acetyl cysteine (NAC): abolished by 5 mM NAC, but not by lower concentrations

## O=C(/C=C/c1ccc(C(F)(F)F)cc1)c1ccc(O)cc1 [Compound 57, (E)-1-(4-Hydroxyphenyl)-3-(4-(trifluoromethyl)phenyl)prop-2-en-1-one]
[2]
  fold reduction of potency: 2 to 4 fold
